The term IC50 denotes the concentration at which inhibition is half-maximal. A high value points to weaker potency.

Active and inactive are the calls of the source. The calls are words filed in the database; no cut-off is given here. Starred links: 1 amine or outer side, 2 acyl side, 3 side chain; linkers in the order of their positions; H or OH if unused. Non-standard residues stand in square brackets, D forms with d. Residues, ends and D or L forms follow the SMILES beside them. *: point of attachment. X1 = CC[C@H](C)[C@H](OC(=O)[C@@H](C)[C@@H](CC)N[*:1])C(=O)[*:2]; Pentanoyl(2S-OH,3S-Me) = CC[C@H](C)[C@H](O)C(=O)*; X2 = C[C@H](N[*:1])C(=O)C(C)(C)C(=O)[*:2]; NMeF = CN[C@@H](Cc1ccccc1)C(=O)O; NMeI = CC[C@H](C)[C@H](NC)C(=O)O; X3 = CC[C@@H](N*)[C@H](C)C(=O)O; NMeV = CN[C@H](C(=O)O)C(C)C

These results are taken from ChEMBL document CHEMBL1153035, “Desmethoxymajusculamide C, a cyanobacterial depsipeptide with potent cytotoxicity in both cyclic and ring-opened forms” (J Nat Prod, 2009).

Data set [1] is described as follows: Cytotoxicity against mouse Neuro2a cells after 24 hrs. It is filed as functional, cell-based. To be noted: N2a.
The test system of data set [2] is HCT-116. Kind of data set: Selectivity ratio, IC50 for human H460 cells to IC50 for human HCT116 cells. It is filed as functional.
Data set [3] deals with MDA-MB-435. In words: Selectivity ratio, IC50 for human MDA-MB-435 cells to IC50 for human HCT116 cells. It is filed as functional.
Data set [4] can be described thus: Selectivity ratio, IC50 for […] cells to IC50 for human HCT116 cells. It counts as functional.
In data set [5] the test system is HCT-116. In words: Cytotoxicity against human HCT116 cells after 120 hrs. To be noted: HCT-116, 120 h.
The test system of another data set is A10. In words: Effect on actin cytoskeleton in rat A10 cells assessed as loss of F-actin filament at 52 nM by TRITC-phalloidin staining. It counts as functional, cell-based. In a few lines:
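A-10 cells on glass coverslips in BME + 10% fetal calf serum, exposed 24 h, then fixed with 3% paraformaldehyde, permeabilized with 0.2% Triton X-100, and reduced with NaBH4. Stained 45 min with 100 nM TRITC-phalloidin plus DAPI. F-actin examined by fluorescence microscopy against vehicle-treated control.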

Data set [6] deals with MDA-MB-435. Kind of data set: Cytotoxicity against human MDA-MB-435 cells after 24 hrs. To be noted: MDA-MB-435, 24 h. It is filed as functional, cell-based.
Another data set deals with NCI-H460. In words: Cytotoxicity against human H460 cells after 24 hrs. It is filed as functional, cell-based. To be noted: NCI-H460, 24 h.
In data set [7] the test system is HCT-116. Kind of data set: Antitumor activity against human HCT116 cells xenografted in SCID mouse assessed as tumor growth rate at 0.31 mg/kg, iv dosed daily for 5 days relative to control. It is filed as functional, organism-based. Set-up: dose 0.31 mg/kg. In a few lines:
(§1)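 HCT-116 tumor cells from tissue, 10^6 implanted subcutaneously into pooled SCID mice (>17 g, weights within 5 g), 5 per group. Starting 1 day after inoculation, bolus tail-vein iv daily for 5 days. Vehicle: DMSO stock diluted 1:1 with Cremophor-propylene glycol (40:60), then ≥10-fold with saline. Minimum %T/C reported; sacrifice at day 30.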
On the technique in general: In xenograft studies the graft and the host belong to different species.

The nature of data set [8]: Toxicity in human HCT116 cells xenografted in SCID mouse assessed as maximum tolerated dose. It counts as organism-based, HCT-116. To be noted: in vivo, read-out: Activity.
The subject of data set [9] is HCT-116. Kind of data set: Antitumor activity against human HCT116 cells xenografted in SCID mouse at 0.62 mg/kg, iv daily for 5 days relative to control. It counts as functional, organism-based. Further details: dose 0.62 mg/kg. In a few lines:
as §1

Data set [10] deals with HCT-116. In words: Cytotoxicity against human HCT116 cells assessed as clonogenic concentration required for 10% surviving fraction after 2 hrs. It counts as functional. A digest of the protocol: (§2)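 HCT-116 cells seeded at 200 or 20,000 per 60 mm dish in RPMI + 10% FBS. Drug added at a final top concentration of 10 µg/mL (10.5 µM) with 10-fold dilutions, for 2 h or 24 h then replaced by drug-free medium, or left continuously (168 h). After 7 days, colonies stained with methylene blue; colonies of ≥50 cells counted and normalized to untreated control.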

Data set [11] relates to HCT-116. Kind of data set: Cytotoxicity against human HCT116 cells assessed as clonogenic concentration required for 10% surviving fraction after 7 days. It is filed as functional. In a few lines: as §2
Data set [12] deals with HCT-116. In words: Cytotoxicity against human HCT116 cells assessed as clonogenic concentration required for 10% surviving fraction after 24 hrs. It is filed as functional. In a few lines:
as §2

As for `CC[C@H](C)[C@H](O)C(=O)NCC(=O)N(C)[C@H](C(=O)NCC(=O)N(C)[C@H](C(=O)N(C)[C@@H](Cc1ccccc1)C(=O)N[C@@H](C)C(=O)C(C)(C)C(=O)N[C@@H](C)C(=O)N[C@H](CC)[C@H](C)C(=O)O)C(C)C)[C@@H](C)CC` ({Pentanoyl(2S-OH,3S-Me)}-G[NMeI]G[NMeV][NMeF][X2]A-X3), the IC50 in [1] was more than 1000 nM; in the data set on HCT-116 [5], 16 nM; with MDA-MB-435 [6], 230 nM; in the data set with NCI-H460, 94 nM. The “Ratio IC50” value stood at 5 in the data set on HCT-116 [2], 14 in the data set on MDA-MB-435 [3] and 10 in [4]. In the data set on A10, the result was Active.
Turning to `CC[C@H](C)[C@@H]1OC(=O)[C@@H](C)[C@@H](CC)NC(=O)[C@H](C)NC(=O)C(C)(C)C(=O)[C@H](C)NC(=O)[C@H](Cc2ccccc2)N(C)C(=O)[C@H](C(C)C)N(C)C(=O)CNC(=O)[C@H]([C@@H](C)CC)N(C)C(=O)CNC1=O` [DESMETHOXYMAJUSCULAMIDE C] (cyclo(A[X1]G[NMeI]G[NMeV][NMeF][X2])), the result with HCT-116 [7], with HCT-116 [9] and in the data set on A10 was Active. Besides, the half-inhibitory concentration (IC50) in data set [1] is more than 1000 nM; in the data set with HCT-116 [5], 20 nM; with MDA-MB-435 [6] it was 220 nM; with NCI-H460, 63 nM. Moreover, the “Ratio IC50” value with HCT-116 [2] was 5; in the data set with MDA-MB-435 [3], 11; in data set [4] it was 10. In [8], the MTD is 2.5 mg/kg. The Activity was more than 10.5 µM in the data set with HCT-116 [10], 2.1 nM in the data set with HCT-116 [11] and more than 10.5 µM with HCT-116 [12].
